Results as given in ChEMBL document CHEMBL5058577, “EUbOPEN Chemogenomics Library 2 (Multiplex)” (2022).

Tested on: Fibroblast
Experiment: Multiplex assay against human fibroblast
Format: toxicity, cell-based
In short: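 Hoechst33342, BioTracker Green Microtubule Cytoskeleton Dye, MitoTracker Red and Annexin V Alexa Fluor 680 were added to live cells at seeding, and imaging on a CQ1 microscope at 37°C and 5% CO2 followed compound addition. Gating by CellPathfinder machine learning separated cells into Hoechst high-intensity objects or normal cells, then normal cells into healthy, pyknosed or fragmented nuclei, then pyknosed cells into mitotic or apoptotic. Per cents of healthy-nucleus cells are reported for the tubulin, mitochondrial-mass and membrane-permeability phenotypes.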

[1] = 12 h, 1 µM, compound concentration 1 uM, replicate 1
[2] = 12 h, 1 µM, compound concentration 1 uM, replicate 2
[3] = 12 h, 10 µM, compound concentration 10 uM, replicate 1
[4] = 12 h, 10 µM, compound concentration 10 uM, replicate 2
[5] = 24 h, 1 µM, compound concentration 1 uM, replicate 1
[6] = 24 h, 1 µM, compound concentration 1 uM, replicate 2
[7] = 24 h, 10 µM, compound concentration 10 uM, replicate 1
[8] = 24 h, 10 µM, compound concentration 10 uM, replicate 2
[9] = 48 h, 1 µM, compound concentration 1 uM, replicate 1
[10] = 48 h, 1 µM, compound concentration 1 uM, replicate 2
[11] = 48 h, 10 µM, compound concentration 10 uM, replicate 1
[12] = 48 h, 10 µM, compound concentration 10 uM, replicate 2

`Cc1sc2c(c1C)C(c1ccc(Cl)cc1)=N[C@@H](CC(=O)NCCCCCCCCNC(=O)COc1cccc3c1C(=O)N(C1CCC(=O)NC1=O)C3=O)c1nnc(C)n1-2` (some centres not stated) was tested, and the “Population Apoptotic (%)” value [1] was 57%, the “Population Fragmented Nuclei (%)” value [1] was 10% and the “Population Healthy Nuclei (%)” value [1] was 72%. The “Population Hoechst High Intensity Objects (%)” value [1] was 3%, the “Population Membrane Permeable-Phenotype (%)” value [1] was 1% and the “Population Mitochondria Different-Phenotype (%)” value [1] was 4%. For the same compound, the “Population Mitotic Cells (%)” value [1] was 42%, the “Population Normal (%)” value [1] was 96% and the “Population Pyknosed Nuclei (%)” value [1] was 16%. The “Population Tubulin-Different-Phenotype (%)” value [1] was 25%, the “Total Cell Count” value [1] was 118 and the “Population Apoptotic (%)” value [2] was 42%. The “Population Fragmented Nuclei (%)” value [2] was 34%, the “Population Healthy Nuclei (%)” value [2] was 34% and the “Population Hoechst High Intensity Objects (%)” value [2] was 6%. The “Population Membrane Permeable-Phenotype (%)” value [2] was 23%, the “Population Mitochondria Different-Phenotype (%)” value [2] was 23% and the “Population Mitotic Cells (%)” value [2] was 57%. For the same compound, the “Population Normal (%)” value [2] was 93%, the “Population Pyknosed Nuclei (%)” value [2] was 31% and the “Population Tubulin-Different-Phenotype (%)” value [2] was 66%. For the same compound, the “Total Cell Count” value [2] was 94, the “Population Apoptotic (%)” value [3] was 54% and the “Population Fragmented Nuclei (%)” value [3] was 13%. The “Population Healthy Nuclei (%)” value [3] was 56%, the “Population Hoechst High Intensity Objects (%)” value [3] was 11% and the “Population Membrane Permeable-Phenotype (%)” value [3] was 1%. For the same compound, the “Population Mitochondria Different-Phenotype (%)” value [3] was 19%, the “Population Mitotic Cells (%)” value [3] was 45% and the “Population Normal (%)” value [3] was 88%. For the same compound, the “Population Pyknosed Nuclei (%)” value [3] was 30%, the “Population Tubulin-Different-Phenotype (%)” value [3] was 50% and the “Total Cell Count” value [3] was 171. The “Population Apoptotic (%)” value [4] was 44%, the “Population Fragmented Nuclei (%)” value [4] was 27% and the “Population Healthy Nuclei (%)” value [4] was 27%. For the same compound, the “Population Hoechst High Intensity Objects (%)” value [4] was 17%, the “Population Membrane Permeable-Phenotype (%)” value [4] was 7% and the “Population Mitochondria Different-Phenotype (%)” value [4] was 26%. For the same compound, the “Population Mitotic Cells (%)” value [4] was 55%, the “Population Normal (%)” value [4] was 82% and the “Population Pyknosed Nuclei (%)” value [4] was 45%. For the same compound, the “Population Tubulin-Different-Phenotype (%)” value [4] was 69%, the “Total Cell Count” value [4] was 115 and the “Population Apoptotic (%)” value [5] was 56%. The “Population Fragmented Nuclei (%)” value [5] was 20%, the “Population Healthy Nuclei (%)” value [5] was 53% and the “Population Hoechst High Intensity Objects (%)” value [5] was 10%. The “Population Membrane Permeable-Phenotype (%)” value [5] was 3%, the “Population Mitochondria Different-Phenotype (%)” value [5] was 3% and the “Population Mitotic Cells (%)” value [5] was 44%. For the same compound, the “Population Normal (%)” value [5] was 89%, the “Population Pyknosed Nuclei (%)” value [5] was 26% and the “Population Tubulin-Different-Phenotype (%)” value [5] was 25%. The “Total Cell Count” value [5] was 107, the “Population Apoptotic (%)” value [6] was 65% and the “Population Fragmented Nuclei (%)” value [6] was 41%. For the same compound, the “Population Healthy Nuclei (%)” value [6] was 32%, the “Population Hoechst High Intensity Objects (%)” value [6] was 3% and the “Population Membrane Permeable-Phenotype (%)” value [6] was 16%. The “Population Mitochondria Different-Phenotype (%)” value [6] was 20%, the “Population Mitotic Cells (%)” value [6] was 35% and the “Population Normal (%)” value [6] was 96%. For the same compound, the “Population Pyknosed Nuclei (%)” value [6] was 25%, the “Population Tubulin-Different-Phenotype (%)” value [6] was 72% and the “Total Cell Count” value [6] was 80. The “Population Apoptotic (%)” value [7] was 67%, the “Population Fragmented Nuclei (%)” value [7] was 20% and the “Population Healthy Nuclei (%)” value [7] was 38%. The “Population Hoechst High Intensity Objects (%)” value [7] was 13%, the “Population Membrane Permeable-Phenotype (%)” value [7] was 3% and the “Population Mitochondria Different-Phenotype (%)” value [7] was 9%. For the same compound, the “Population Mitotic Cells (%)” value [7] was 32%, the “Population Normal (%)” value [7] was 86% and the “Population Pyknosed Nuclei (%)” value [7] was 41%. For the same compound, the “Population Tubulin-Different-Phenotype (%)” value [7] was 47%, the “Total Cell Count” value [7] was 154 and the “Population Apoptotic (%)” value [8] was 44%. For the same compound, the “Population Fragmented Nuclei (%)” value [8] was 25%, the “Population Healthy Nuclei (%)” value [8] was 32% and the “Population Hoechst High Intensity Objects (%)” value [8] was 12%. For the same compound, the “Population Membrane Permeable-Phenotype (%)” value [8] was 17%, the “Population Mitochondria Different-Phenotype (%)” value [8] was 20% and the “Population Mitotic Cells (%)” value [8] was 55%. For the same compound, the “Population Normal (%)” value [8] was 87%, the “Population Pyknosed Nuclei (%)” value [8] was 42% and the “Population Tubulin-Different-Phenotype (%)” value [8] was 68%. For the same compound, the “Total Cell Count” value [8] was 103, the “Population Apoptotic (%)” value [9] was 88% and the “Population Fragmented Nuclei (%)” value [9] was 41%. The “Population Healthy Nuclei (%)” value [9] was 24%, the “Population Hoechst High Intensity Objects (%)” value [9] was 27% and the “Population Membrane Permeable-Phenotype (%)” value [9] was 0%. The “Population Mitochondria Different-Phenotype (%)” value [9] was 0%, the “Population Mitotic Cells (%)” value [9] was 12% and the “Population Normal (%)” value [9] was 72%. The “Population Pyknosed Nuclei (%)” value [9] was 33%, the “Population Tubulin-Different-Phenotype (%)” value [9] was 33% and the “Total Cell Count” value [9] was 102. For the same compound, the “Population Apoptotic (%)” value [10] was 93%, the “Population Fragmented Nuclei (%)” value [10] was 42% and the “Population Healthy Nuclei (%)” value [10] was 37%. For the same compound, the “Population Hoechst High Intensity Objects (%)” value [10] was 8%, the “Population Membrane Permeable-Phenotype (%)” value [10] was 27% and the “Population Mitochondria Different-Phenotype (%)” value [10] was 20%. The “Population Mitotic Cells (%)” value [10] was 6%, the “Population Normal (%)” value [10] was 91% and the “Population Pyknosed Nuclei (%)” value [10] was 20%. The “Population Tubulin-Different-Phenotype (%)” value [10] was 82%, the “Total Cell Count” value [10] was 85 and the “Population Apoptotic (%)” value [11] was 86%. The “Population Fragmented Nuclei (%)” value [11] was 40%, the “Population Healthy Nuclei (%)” value [11] was 20% and the “Population Hoechst High Intensity Objects (%)” value [11] was 38%. For the same compound, the “Population Membrane Permeable-Phenotype (%)” value [11] was 5%, the “Population Mitochondria Different-Phenotype (%)” value [11] was 10% and the “Population Mitotic Cells (%)” value [11] was 13%. For the same compound, the “Population Normal (%)” value [11] was 61%, the “Population Pyknosed Nuclei (%)” value [11] was 38% and the “Population Tubulin-Different-Phenotype (%)” value [11] was 55%. The “Total Cell Count” value [11] was 156, the “Population Apoptotic (%)” value [12] was 57% and the “Population Fragmented Nuclei (%)” value [12] was 38%. The “Population Healthy Nuclei (%)” value [12] was 38%, the “Population Hoechst High Intensity Objects (%)” value [12] was 15% and the “Population Membrane Permeable-Phenotype (%)” value [12] was 14%. The “Population Mitochondria Different-Phenotype (%)” value [12] was 14%, the “Population Mitotic Cells (%)” value [12] was 42% and the “Population Normal (%)” value [12] was 84%. The “Population Pyknosed Nuclei (%)” value [12] was 23%, the “Population Tubulin-Different-Phenotype (%)” value [12] was 80% and the “Total Cell Count” value [12] was 108.
